In ChEMBL document CHEMBL5674890, “Selective inhibition of CBP/p300 HAT by A-485 results in suppression of lipogenesis and hepatic gluconeogenesis” (Cell Death Dis, 2020):
The source made the active and inactive calls. No cut-off for these calls is given here.

Key:
Mus musculus [1] = assay: Anti-obesity activity in 16 hrs fasted C57BL/6 mouse supplemented with normal chow diet assessed as decrease in blood glucose level at 20 mg/kg/day, ip administered for 1 week measured after 15 to 30 mins by pyruvate tolerance test; type: functional, organism-based; details: time 1.0 weeks
Outline: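 Normal-chow male C57BL/6 mice (8 weeks old) dosed ip at 20 mg·kg−1·day−1 for 7 days. Pyruvate tolerance test: 16 h fast, then pyruvate 2 g/kg body weight ip, blood glucose followed over time. Mean ± SEM, n = 5–9.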

Mus musculus [2] = assay: Anti-obesity activity in C57BL/6 mouse supplemented with normal chow diet assessed as decrease in hepatic G6Pc mRNA expression at 20 mg/kg/day, ip administered for 1 week measured a by RT-qPCR assay; type: functional, organism-based; details: time 1.0 weeks
Outline: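 Liver G6Pc mRNA in 8-week-old normal-chow male C57BL/6 mice after 7 days ip at 20 mg·kg−1·day−1. Trizol RNA extraction, SYBR Green RT-qPCR. Mean ± SEM, n = 5–9.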

Mus musculus [3] = assay: Anti-obesity activity in C57BL/6 mouse supplemented with high fat diet assessed as decrease in fasting blood glucose at 20 mg/kg/day, ip administered for 1 week; type: functional, organism-based; details: time 1.0 weeks
Outline: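 Male C57BL/6 mice fed high-fat diet for 14 weeks from 5 weeks of age, then ip 20 mg·kg−1·day−1 for 7 days. Body weight, EchoMRI lean/fat mass, and random or 16 h-fasted blood glucose recorded, as the line states.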

Mus musculus [4] = assay: Inhibition of lipogenesis in C57BL/6 mouse supplemented with high-fat diet assessed as decrease in ACC mRNA expression at 20 mg/kg/day, ip administered for 1 week measured by RT-qPCR assay; type: functional, organism-based; details: time 1.0 weeks
Outline: (§1)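 Male C57BL/6 mice were fed high-fat diet for 14 weeks from 5 weeks of age, then injected ip with 20 mg·kg−1·day−1 for 7 days or given vehicle. Epididymal and inguinal WAT were weighed, examined by H&E, and analysed. Transcripts were measured by Trizol/SYBR Green RT-qPCR; proteins by western blot. n = 5–9; mean ± SEM.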

Mus musculus [5] = assay: Inhibition of lipogenesis in C57BL/6 mouse supplemented with normal chow diet assessed as decrease in ACC mRNA expression at 20 mg/kg/day, ip administered for 1 week measured by RT-qPCR assay; type: functional, organism-based; details: time 1.0 weeks
Outline: (§2)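 Eight-week-old male C57BL/6 mice on normal chow were given 20 mg·kg−1·day−1 ip daily for 7 days or vehicle. Epididymal WAT was collected. Lipogenic, adipogenic and fatty-acid-oxidation transcripts were quantified by Trizol extraction and SYBR Green RT-qPCR. FAS, ACC, PPARγ and C/EBPα protein were assessed by western blot. n = 5–9; mean ± SEM.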

Mus musculus [6] = assay: Inhibition of lipogenesis in C57BL/6 mouse supplemented with normal chow diet assessed as decrease in ACC protein expression at 20 mg/kg/day, ip administered for 1 week measured by western blot analysis; type: functional, organism-based; details: time 1.0 weeks; outline: as §2
Mus musculus [7] = assay: Inhibition of lipogenesis in C57BL/6 mouse supplemented with normal chow diet assessed as effect on ACADVL mRNA expression at 20 mg/kg/day, ip administered for 1 week measured by RT-qPCR assay; type: functional, organism-based; details: time 1.0 weeks; outline: as §2
Mus musculus [8] = assay: Inhibition of lipogenesis in C57BL/6 mouse supplemented with normal chow diet assessed as effect on MCAD mRNA expression at 20 mg/kg/day, ip administered for 1 week measured by RT-qPCR assay; type: functional, organism-based; details: time 1.0 weeks; outline: as §2
Mus musculus [9] = assay: Inhibition of lipogenesis in C57BL/6 mouse supplemented with high-fat diet assessed as decrease in C/EBPalpha mRNA expression at 20 mg/kg/day, ip administered for 1 week measured measured by RT-qPCR assay; type: functional, organism-based; details: time 1.0 weeks; outline: as §1
Mus musculus [10] = assay: Inhibition of lipogenesis in C57BL/6 mouse supplemented with high-fat diet assessed as decrease in PPARgamma protein expression at 20 mg/kg/day, ip administered for 1 week measured measured by western blot analysis; type: functional, organism-based; details: time 1.0 weeks; outline: as §1
Adipocyte [11] = assay: Inhibition of lipogenesis in mouse adipocytes isolated stromal vascular cells assessed as decrease in ChREBP mRNA expression measured after 24 hrs by RT-qPCR assay; type: functional, cell-based
Outline: (§3)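 Stromal vascular cells from inguinal WAT of C57BL/6 mice, grown in DMEM/F12 + 10% FBS at 37 °C, 10% CO2. At confluence, induced 48 h with 5 μg/ml insulin, 1 μM dexamethasone, 0.5 mM isobutylmethylxanthine, then 6 days in 5 μg/ml insulin; fully differentiated day 8. Mature adipocytes exposed to inhibitor 24 h. Total RNA by Trizol, SYBR Green RT-qPCR; protein by western blot.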

Adipocyte [12] = assay: Inhibition of lipogenesis in mouse adipocytes isolated stromal vascular cells assessed as decrease in SREBP-1c mRNA expression measured after 24 hrs by RT-qPCR assay; type: functional, cell-based; outline: as §3
Adipocyte [13] = assay: Inhibition of lipogenesis in mouse adipocytes isolated stromal vascular cells assessed as decrease in PPARgamma mRNA expression measured after 24 hrs by RT-qPCR assay; type: functional, cell-based; outline: as §3
Hepatocyte [14] = assay: Inhibition of lipogenesis in mouse primary hepatocytes assessed as decrease in FAS protein expression at 3 uM in presence of 100 nM insulin and 5 to 25 mM glucose measured after 18 hrs by western blot analysis; type: functional, cell-based
Hepatocyte [15] = assay: Inhibition of glucogenesis in mouse primary hepatocytes stimulated with 100 uM 8-Br-cAMP assessed as decrease in FBP mRNA expression at 3 uM in combination with 2 mM metformin measured by RT-qPCR assay; type: functional, cell-based
Outline: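 Primary mouse hepatocytes given 3 μM compound with 2 mM metformin in the presence of 100 μM 8-Br-cAMP. Gluconeogenic gene mRNA measured by SYBR Green RT-qPCR. Mean ± SEM, three independent experiments.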

Hepatocyte [16] = assay: Inhibition of glucogenesis in mouse primary hepatocytes stimulated with 100 uM 8-Br-cAMP assessed as effect on PGC1alpha mRNA expression at 3 uM measured after 8 hrs by RT-qPCR assay; type: functional, cell-based
Outline: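 Primary mouse hepatocytes treated with 3 μM compound and 100 μM 8-Br-cAMP for 8 h. Trizol RNA, SYBR Green RT-qPCR of the named transcript. Mean ± SEM, three independent experiments.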

Hepatocyte [17] = assay: Inhibition of glucogenesis in mouse primary hepatocytes stimulated with 100 uM 8-Br-cAMP assessed as effect on PGC1alpha protein expression at 3 uM measured after 12 hrs by western blot analysis; type: functional, cell-based
Outline: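 Primary mouse hepatocytes incubated 12 h with 3 μM compound and 100 μM 8-Br-cAMP. Lysates western blotted for FOXO1, C/EBPα or PGC1α. Three independent experiments.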

Mus musculus [18] = species: Mus musculus; assay: Inhibition of glucogenesis in mouse assessed as decrease in hepatic C/EBPalpha protein expression measured by western blot analysis; type: functional, organism-based
Outline: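 Livers from vehicle- or treated mice (ip 20 mg·kg−1·day−1 for 7 days) homogenized in lysis buffer; FOXO1 and C/EBPα analysed by western blot.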

[19] = biological target: CREB-binding protein/Histone acetyltransferase p300 (Homo sapiens) (UniProt Q09472+Q92793); assay: Inhibition of CBP/p300 in human HepG2 cells assessed as increase in FOXO1 and COP1 interaction at 3 uM; type: cell-based
Sequence of CREB-binding protein/Histone acetyltransferase p300 (Homo sapiens) (Q09472 whole entry, looked up): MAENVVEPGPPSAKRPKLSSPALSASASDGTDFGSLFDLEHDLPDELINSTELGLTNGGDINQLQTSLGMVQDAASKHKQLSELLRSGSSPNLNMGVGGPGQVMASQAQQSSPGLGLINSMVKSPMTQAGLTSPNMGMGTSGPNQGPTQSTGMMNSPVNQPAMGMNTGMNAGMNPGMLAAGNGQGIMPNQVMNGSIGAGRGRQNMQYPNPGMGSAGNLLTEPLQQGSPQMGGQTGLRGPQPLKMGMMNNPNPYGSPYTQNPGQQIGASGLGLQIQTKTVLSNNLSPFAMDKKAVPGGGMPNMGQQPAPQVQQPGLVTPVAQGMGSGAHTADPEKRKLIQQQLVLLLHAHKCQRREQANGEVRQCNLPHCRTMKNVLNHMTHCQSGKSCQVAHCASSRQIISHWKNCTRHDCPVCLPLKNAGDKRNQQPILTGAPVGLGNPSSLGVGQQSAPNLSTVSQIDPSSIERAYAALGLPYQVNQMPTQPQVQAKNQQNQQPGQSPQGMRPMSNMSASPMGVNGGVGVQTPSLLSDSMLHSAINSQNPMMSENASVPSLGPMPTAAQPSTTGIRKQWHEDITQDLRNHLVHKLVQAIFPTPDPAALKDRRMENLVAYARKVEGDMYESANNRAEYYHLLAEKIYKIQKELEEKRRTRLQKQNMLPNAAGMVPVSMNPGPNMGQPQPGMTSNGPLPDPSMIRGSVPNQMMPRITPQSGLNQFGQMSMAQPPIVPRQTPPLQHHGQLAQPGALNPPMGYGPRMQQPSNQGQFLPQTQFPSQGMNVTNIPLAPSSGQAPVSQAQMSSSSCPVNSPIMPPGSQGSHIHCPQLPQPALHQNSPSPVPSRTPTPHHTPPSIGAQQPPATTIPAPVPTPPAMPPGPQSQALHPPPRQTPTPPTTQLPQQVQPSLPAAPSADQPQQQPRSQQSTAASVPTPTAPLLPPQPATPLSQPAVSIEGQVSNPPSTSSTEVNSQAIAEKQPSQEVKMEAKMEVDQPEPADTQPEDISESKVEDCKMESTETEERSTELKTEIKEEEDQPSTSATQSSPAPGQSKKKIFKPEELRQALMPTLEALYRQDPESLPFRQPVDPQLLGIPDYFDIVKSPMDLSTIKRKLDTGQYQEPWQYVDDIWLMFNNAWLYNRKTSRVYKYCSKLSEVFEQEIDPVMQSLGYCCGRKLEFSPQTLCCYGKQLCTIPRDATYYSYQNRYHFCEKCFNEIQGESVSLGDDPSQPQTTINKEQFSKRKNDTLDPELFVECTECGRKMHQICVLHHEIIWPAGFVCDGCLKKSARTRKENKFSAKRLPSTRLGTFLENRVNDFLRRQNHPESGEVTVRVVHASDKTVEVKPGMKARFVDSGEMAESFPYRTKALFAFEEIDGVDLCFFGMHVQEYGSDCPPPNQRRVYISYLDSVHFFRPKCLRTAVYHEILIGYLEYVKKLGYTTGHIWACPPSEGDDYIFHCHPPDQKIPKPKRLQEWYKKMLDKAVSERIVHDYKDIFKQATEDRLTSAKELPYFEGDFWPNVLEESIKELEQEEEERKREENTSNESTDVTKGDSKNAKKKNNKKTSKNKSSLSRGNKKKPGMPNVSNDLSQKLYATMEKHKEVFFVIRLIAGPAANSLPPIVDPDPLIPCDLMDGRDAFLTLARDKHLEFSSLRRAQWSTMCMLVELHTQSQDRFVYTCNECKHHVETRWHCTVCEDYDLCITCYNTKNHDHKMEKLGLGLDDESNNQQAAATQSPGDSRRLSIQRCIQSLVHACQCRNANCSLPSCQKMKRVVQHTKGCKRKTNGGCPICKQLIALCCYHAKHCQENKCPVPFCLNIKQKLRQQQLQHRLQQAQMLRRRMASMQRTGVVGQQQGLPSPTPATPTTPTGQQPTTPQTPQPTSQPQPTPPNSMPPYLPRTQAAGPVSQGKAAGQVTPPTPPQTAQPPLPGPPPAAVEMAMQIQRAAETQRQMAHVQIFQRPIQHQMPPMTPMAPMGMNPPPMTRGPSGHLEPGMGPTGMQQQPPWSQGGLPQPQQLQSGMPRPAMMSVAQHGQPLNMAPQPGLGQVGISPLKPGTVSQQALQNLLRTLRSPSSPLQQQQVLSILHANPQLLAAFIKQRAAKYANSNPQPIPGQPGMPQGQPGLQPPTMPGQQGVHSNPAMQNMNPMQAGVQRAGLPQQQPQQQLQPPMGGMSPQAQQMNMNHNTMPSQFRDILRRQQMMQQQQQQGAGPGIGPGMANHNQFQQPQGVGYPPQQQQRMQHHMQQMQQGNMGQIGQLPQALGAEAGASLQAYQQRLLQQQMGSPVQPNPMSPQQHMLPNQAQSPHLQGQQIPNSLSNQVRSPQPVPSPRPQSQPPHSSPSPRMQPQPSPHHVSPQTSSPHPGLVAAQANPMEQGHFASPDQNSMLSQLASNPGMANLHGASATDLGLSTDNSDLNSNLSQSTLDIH
Sequence of CREB-binding protein/Histone acetyltransferase p300 (Homo sapiens) (Q92793 whole entry, looked up): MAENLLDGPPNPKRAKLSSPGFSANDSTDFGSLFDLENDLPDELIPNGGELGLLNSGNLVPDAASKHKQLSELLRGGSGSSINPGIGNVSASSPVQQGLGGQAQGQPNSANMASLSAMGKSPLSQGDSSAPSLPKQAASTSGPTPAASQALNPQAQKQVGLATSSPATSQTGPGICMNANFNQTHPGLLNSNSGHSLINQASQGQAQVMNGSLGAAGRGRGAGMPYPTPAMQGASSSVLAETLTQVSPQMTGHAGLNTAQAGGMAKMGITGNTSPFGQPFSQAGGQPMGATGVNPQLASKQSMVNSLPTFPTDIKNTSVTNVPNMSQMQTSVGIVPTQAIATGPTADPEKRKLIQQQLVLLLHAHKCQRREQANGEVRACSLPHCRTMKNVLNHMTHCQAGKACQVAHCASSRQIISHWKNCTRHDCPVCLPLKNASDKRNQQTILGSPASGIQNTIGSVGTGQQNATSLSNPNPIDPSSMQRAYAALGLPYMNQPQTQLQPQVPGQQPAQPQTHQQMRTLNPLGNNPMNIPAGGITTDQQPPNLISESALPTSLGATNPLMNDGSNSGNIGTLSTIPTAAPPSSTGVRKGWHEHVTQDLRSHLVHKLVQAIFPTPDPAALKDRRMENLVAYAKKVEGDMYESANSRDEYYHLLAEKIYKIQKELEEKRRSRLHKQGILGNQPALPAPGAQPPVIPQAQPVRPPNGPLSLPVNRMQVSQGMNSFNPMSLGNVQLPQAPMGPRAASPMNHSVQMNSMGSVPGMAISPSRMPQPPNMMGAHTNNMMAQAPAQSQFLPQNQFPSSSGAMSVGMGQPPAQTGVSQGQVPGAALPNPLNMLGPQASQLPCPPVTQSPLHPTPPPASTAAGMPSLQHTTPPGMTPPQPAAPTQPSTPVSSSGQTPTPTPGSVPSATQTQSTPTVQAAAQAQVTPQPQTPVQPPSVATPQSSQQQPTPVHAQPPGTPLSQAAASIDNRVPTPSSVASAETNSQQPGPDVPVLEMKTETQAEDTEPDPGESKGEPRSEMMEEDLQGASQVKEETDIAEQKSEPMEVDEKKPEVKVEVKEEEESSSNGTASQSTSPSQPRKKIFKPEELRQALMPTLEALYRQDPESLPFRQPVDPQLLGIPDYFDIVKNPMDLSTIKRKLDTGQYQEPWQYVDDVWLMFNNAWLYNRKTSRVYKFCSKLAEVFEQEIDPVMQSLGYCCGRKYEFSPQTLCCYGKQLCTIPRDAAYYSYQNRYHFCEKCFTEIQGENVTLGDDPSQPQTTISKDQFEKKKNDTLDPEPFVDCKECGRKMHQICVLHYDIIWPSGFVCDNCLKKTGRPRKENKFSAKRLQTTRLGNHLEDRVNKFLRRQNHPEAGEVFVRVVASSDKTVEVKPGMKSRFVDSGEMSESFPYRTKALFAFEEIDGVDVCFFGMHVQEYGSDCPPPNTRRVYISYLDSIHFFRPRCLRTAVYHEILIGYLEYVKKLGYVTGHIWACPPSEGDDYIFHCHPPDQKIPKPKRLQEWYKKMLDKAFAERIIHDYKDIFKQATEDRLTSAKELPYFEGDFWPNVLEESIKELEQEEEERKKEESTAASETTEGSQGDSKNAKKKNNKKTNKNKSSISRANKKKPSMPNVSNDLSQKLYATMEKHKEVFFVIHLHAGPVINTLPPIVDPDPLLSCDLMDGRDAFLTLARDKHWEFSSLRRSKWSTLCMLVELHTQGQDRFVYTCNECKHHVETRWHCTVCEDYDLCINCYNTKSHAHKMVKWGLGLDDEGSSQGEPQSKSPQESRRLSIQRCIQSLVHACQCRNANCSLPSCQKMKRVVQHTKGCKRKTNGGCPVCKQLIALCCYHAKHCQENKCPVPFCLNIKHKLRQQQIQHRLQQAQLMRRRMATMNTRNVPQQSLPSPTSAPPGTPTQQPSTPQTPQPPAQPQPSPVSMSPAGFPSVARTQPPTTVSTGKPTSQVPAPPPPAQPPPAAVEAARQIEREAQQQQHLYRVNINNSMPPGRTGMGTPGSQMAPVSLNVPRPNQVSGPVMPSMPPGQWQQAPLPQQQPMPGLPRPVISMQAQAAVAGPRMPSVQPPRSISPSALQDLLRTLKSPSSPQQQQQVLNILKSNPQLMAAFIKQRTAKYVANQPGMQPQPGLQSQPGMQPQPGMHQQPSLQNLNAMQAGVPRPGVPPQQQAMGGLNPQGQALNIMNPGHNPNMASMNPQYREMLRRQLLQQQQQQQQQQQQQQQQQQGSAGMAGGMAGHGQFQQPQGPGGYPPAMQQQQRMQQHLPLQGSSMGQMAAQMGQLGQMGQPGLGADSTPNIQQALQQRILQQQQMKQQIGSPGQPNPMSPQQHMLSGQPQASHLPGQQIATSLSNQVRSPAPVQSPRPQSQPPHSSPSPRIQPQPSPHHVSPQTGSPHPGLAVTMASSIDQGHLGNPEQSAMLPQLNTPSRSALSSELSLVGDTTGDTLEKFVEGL
Outline: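 HepG2 cells treated with 3 μM compound. FOXO1–COP1 interaction assessed by immunoprecipitation: lysate with antibody 2 h, then protein A/G beads overnight at 4 °C, followed by western blot.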

With `CNC(=O)Nc1ccc2c(c1)CCS21OC(=O)N(CC(=O)N(Cc2ccc(F)cc2)[C@@H](C)C(F)(F)F)C1=O` (some centres undefined) the Activity (Mus musculus [1]) was “Active”, the Activity (Mus musculus [2]) was “Active” and the Activity (Mus musculus [3]) was “Active”. The inhibition (Mus musculus [4]) was “Active”, the inhibition (Mus musculus [5]) was “Active” and the inhibition (Mus musculus [6]) was “Active”. The inhibition (Mus musculus [7]) was “inactive”, the inhibition (Mus musculus [8]) was “inactive” and the inhibition (Mus musculus [9]) was “Active”. For the same compound, the inhibition (Mus musculus [10]) was “Active”, the inhibition (Adipocyte [11]) was “Active” and the inhibition (Adipocyte [12]) was “Active”. For the same compound, the inhibition (Adipocyte [13]) was “Active”, the inhibition (Hepatocyte [14]) was “Active” and the inhibition (Hepatocyte [15]) was “Active”. The inhibition (Hepatocyte [16]) was “inactive”, the inhibition (Hepatocyte [17]) was “inactive” and the inhibition (Mus musculus [18]) was “Active”. For the same compound, the inhibition [19] was “Active”.
